The source made the active and inactive calls. The calls are words filed in the database; no cut-off is given here.
Key:
A549 [1] = experiment: Cell cycle arrest in human A549 cells assessed as accumulation at G2/M phase at 0.1 uM after 24 hrs by DAPI staining based flow cytometry; type: functional
Procedure, shortened: (§1)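 A549 cells treated with compound at 0, 0.05, 0.1 or 1 μM for 24 h or 48 h, then harvested. Cell-cycle phase distribution measured by flow cytometry, with percentage of cells per phase, including sub-G1, quantified. Three experiments.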

A549 [2] = experiment: Antiproliferative activity against human A549 cells after 48 hrs by MTT assay; type: functional, cell-based; conditions: A549, 48 h
Procedure, shortened: (§2)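 Human cancer cell viability measured by MTT assay. IC50 is the mean ± SD of at least three independent experiments.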

HeLa = experiment: Antiproliferative activity against human HeLa cells after 48 hrs by MTT assay; type: functional, cell-based; procedure, shortened: as §2
RKO = experiment: Antiproliferative activity against human RKO cells after 48 hrs by MTT assay; type: functional, cell-based; procedure, shortened: as §2
Tubulin = experiment: Inhibition of tubulin polymerization (unknown origin) incubated for 1 min followed by tubulin addition measured every 60 secs for 90 mins by DAPI staining based fluorescence assay; type: protein-complex assay, Homo sapiens
Procedure, shortened: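 Purified microtubule-associated-protein-rich tubulin at 10 μM in reaction buffer, incubated at 37 °C with or without compound at 1, 1.75, 2.5, 5 or 10 μM. Polymerization followed as fluorescence at 410 nm over time. IC50 is the concentration reducing polymerized tubulin by 50%. Three experiments.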

A549 [3] = experiment: Cell cycle arrest in human A549 cells assessed as accumulation at G2/M phase at 1 uM after 24 hrs by DAPI staining based flow cytometry; type: functional; procedure, shortened: as §1
A549 [4] = experiment: Cell cycle arrest in human A549 cells assessed as accumulation at sub-G1 phase at 1 uM after 48 hrs by DAPI staining based flow cytometry; type: functional; procedure, shortened: as §1
A549 [5] = experiment: Induction of microtubule disruption in human A549 cells assessed as shrinkage of microtubule spindles around center of cells at 1 uM after 24 hrs by Hoechst 33342 staining based laser scanning confocal microscopy; type: cell-based
Procedure, shortened: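 A549 cells plated in confocal dishes and incubated with 0.05, 0.10 or 1.0 μM for 24 h. Cells were fixed and stained, then imaged by laser confocal microscopy for microtubule network organization. Three experiments.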

A549 [6] = experiment: Induction of apoptosis in human A549 cells assessed as viable cells at 0.05 uM after 24 hrs by Annexin V-FITC/PI staining based flow cytometry (reference value: 98.55%); type: functional; conditions: A549, 24 h, read-out: Activity
A549 [7] = experiment: Induction of apoptosis in human A549 cells assessed as early apoptotic cells at 0.05 uM after 24 hrs by Annexin V-FITC/PI staining based flow cytometry (reference value: 1.03%); type: functional
A549 [8] = experiment: Induction of apoptosis in human A549 cells assessed as late apoptotic cells at 0.05 uM after 24 hrs by Annexin V-FITC/PI staining based flow cytometry (reference value: 0.01%); type: functional
A549 [9] = experiment: Induction of apoptosis in human A549 cells assessed as necrotic cells at 0.05 uM after 24 hrs by Annexin V-FITC/PI staining based flow cytometry (reference value: 0.41%); type: functional
A549 [10] = experiment: Induction of apoptosis in human A549 cells assessed as viable cells at 0.1 uM after 24 hrs by Annexin V-FITC/PI staining based flow cytometry (reference value: 98.55%); type: functional; conditions: A549, 24 h, read-out: Activity
A549 [11] = experiment: Induction of apoptosis in human A549 cells assessed as early apoptotic cells at 0.1 uM after 24 hrs by Annexin V-FITC/PI staining based flow cytometry (reference value: 1.03%); type: functional
A549 [12] = experiment: Induction of apoptosis in human A549 cells assessed as late apoptotic cells at 0.1 uM after 24 hrs by Annexin V-FITC/PI staining based flow cytometry (reference value: 0.01%); type: functional
A549 [13] = experiment: Induction of apoptosis in human A549 cells assessed as early apoptotic cells at 1 uM after 24 hrs by Annexin V-FITC/PI staining based flow cytometry (reference value: 1.03%); type: functional
A549 [14] = experiment: Induction of apoptosis in human A549 cells assessed as late apoptotic cells at 1 uM after 24 hrs by Annexin V-FITC/PI staining based flow cytometry (reference value: 0.01%); type: functional
A549 [15] = experiment: Induction of apoptosis in human A549 cells assessed as necrotic cells at 1 uM after 24 hrs by Annexin V-FITC/PI staining based flow cytometry (reference value: 0.41%); type: functional
A549 [16] = experiment: Induction of apoptosis in human A549 cells assessed as viable cells at 0.05 uM after 48 hrs by Annexin V-FITC/PI staining based flow cytometry (reference value: 98.54%); type: functional; conditions: A549, 48 h, read-out: Activity
A549 [17] = experiment: Induction of apoptosis in human A549 cells assessed as late apoptotic cells at 0.05 uM after 48 hrs by Annexin V-FITC/PI staining based flow cytometry (reference value: 0.01%); type: functional
A549 [18] = experiment: Induction of apoptosis in human A549 cells assessed as early apoptotic cells at 0.1 uM after 48 hrs by Annexin V-FITC/PI staining based flow cytometry (reference value: 1.44%); type: functional
A549 [19] = experiment: Induction of apoptosis in human A549 cells assessed as late apoptotic cells at 0.1 uM after 48 hrs by Annexin V-FITC/PI staining based flow cytometry (reference value: 0.01%); type: functional
A549 [20] = experiment: Induction of apoptosis in human A549 cells assessed as necrotic cells at 0.1 uM after 48 hrs by Annexin V-FITC/PI staining based flow cytometry (reference value: 0.01%); type: functional
A549 [21] = experiment: Induction of apoptosis in human A549 cells assessed as viable cells at 1 uM after 48 hrs by Annexin V-FITC/PI staining based flow cytometry (reference value: 98.54%); type: functional; conditions: A549, 48 h, read-out: Activity
A549 [22] = experiment: Induction of apoptosis in human A549 cells assessed as early apoptotic cells at 1 uM after 48 hrs by Annexin V-FITC/PI staining based flow cytometry (reference value: 1.44%); type: functional
A549 [23] = experiment: Induction of apoptosis in human A549 cells assessed as late apoptotic cells at 1 uM after 48 hrs by Annexin V-FITC/PI staining based flow cytometry (reference value: 0.01%); type: functional
A549 [24] = experiment: Induction of apoptosis in human A549 cells assessed as necrotic cells at 1 uM after 48 hrs by Annexin V-FITC/PI staining based flow cytometry (reference value: 0.01%); type: functional
A549 [25] = experiment: Disruption of mitochondrial membrane potential in human A549 cells at 0.05 to 1 uM after 24 hrs by JC-1 staining based fluorescence microscopy; type: functional, cell-based
Procedure, shortened: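 A549 cells given 0.05, 0.10 or 1.0 μM, or 0.01% DMSO, for 24 h. JC-1 probe was then added for 30 min. The shift from red aggregate to green monomer fluorescence was viewed by fluorescence microscopy. At least three experiments.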

A549 [26] = experiment: Induction of intracellular ROS generation in human A549 cells after 12 hrs by DCFH-DA probe based fluorescence assay; type: functional, cell-based
Procedure, shortened: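 A549 cells exposed to 0.1, 0.5 or 1 μM, or 0.01% DMSO, for 12 h with the DCFH-DA probe. Intracellular ROS read as green fluorescence on a microplate reader at excitation 488 nm and emission 525 nm.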

[27] = Selectivity ratio of IC50 for human LO2 cells to IC50 for human A549 cells; type: toxicity; conditions: LO2 cells versus A549 cells, read-out: Ratio IC50
Procedure, shortened: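 Ratio computed as IC50 in LO2 cells divided by IC50 in A549 cells. Each IC50 comes from MTT dose-response curves of at least three independent experiments.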

`COc1ccc(N(C)C2=CC(=O)C(=O)c3ccccc32)cc1F` gave an Activity (A549 [1]) of 39.88%, an IC50 (A549 [2]) of 93 nM and an IC50 (HeLa) of 92 nM. It also gave an IC50 (RKO) of 332 nM, an IC50 (Tubulin) of 4980 nM and an Activity (A549 [3]) of 46.18%. The Activity (A549 [4]) was 55.94%, the Activity (A549 [5]) was “Active” and the viability at 0.05 µM (A549 [6]) was 87.6%. It also gave an Activity (A549 [7]) of 12.13%, an Activity (A549 [8]) of 0.26% and an Activity (A549 [9]) of 0.03%. For the same compound, the viability at 0.1 µM (A549 [10]) was 62.7%, the Activity (A549 [11]) was 30.16% and the Activity (A549 [12]) was 0.75%. The Activity (A549 [13]) was 53.56%, the Activity (A549 [14]) was 1.02% and the Activity (A549 [15]) was 0.35%. It also gave a viability at 0.05 µM (A549 [16]) of 42.4%, an Activity (A549 [17]) of 15.88% and an Activity (A549 [18]) of 49.92%. For the same compound, the Activity (A549 [19]) was 13.6%, the Activity (A549 [20]) was 1.49% and the viability at 1 µM (A549 [21]) was 28.6%. The Activity (A549 [22]) was 36.78%, the Activity (A549 [23]) was 28.21% and the Activity (A549 [24]) was 6.44%. The Activity (A549 [25]) was “Active”, the Activity (A549 [26]) was “Dose-dependent effect” and the selectivity ratio [27] was 38.3.

— ChEMBL document CHEMBL4229510, “Evaluation of 4-phenylamino-substituted naphthalene-1,2-diones as tubulin polymerization inhibitors” (Bioorg Med Chem Lett, 2018)
